≈ marks a conversion by molar mass, not a printed value.
Columns and labels:
Assay type in all cases: functional
[1] = tested on: Bacillus cereus; assay: Antibacterial activity against Bacillus cereus CIP 6624 after 18 hrs by agar dilution method; settings: CIP 6624, 18 h
Summary of the method: (§1)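 Agar-dilution MIC against Gram-positive strains. Compounds in DMSO, geometric dilutions giving final 100−0.75 mg/L in Mueller Hinton agar. Strains grown 18 h at 37 °C in trypticase soy broth, diluted in sterile water, spotted by Steers inoculator (about 1000 UFC/spot). Plates incubated 18 h at 37 °C; DMSO blank; ofloxacin positive control. MIC = lowest concentration with no visible growth.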

[2] = tested on: Bacillus cereus; assay: Antibacterial activity against Bacillus cereus N190 after 18 hrs by agar dilution method; settings: N190, 18 h; summary of the method: as §1
[3] = tested on: Bacillus cereus; assay: Antibacterial activity against Bacillus cereus N258 after 18 hrs by agar dilution method; settings: N258, 18 h; summary of the method: as §1
[4] = tested on: Bacillus cereus; assay: Antibacterial activity against Bacillus cereus N349 after 18 hrs by agar dilution method; settings: N349, 18 h; summary of the method: as §1
[5] = tested on: Bacillus spizizenii; assay: Antibacterial activity against Bacillus subtilis ATCC 6633 after 18 hrs by agar dilution method; settings: ATCC 6633, 18 h; summary of the method: as §1
[6] = tested on: Corynebacterium striatum; assay: Antibacterial activity against Corynebacterium striatum N840 after 18 hrs by agar dilution method; settings: N840, 18 h; summary of the method: as §1
[7] = tested on: Enterococcus avium; assay: Antibacterial activity against Enterococcus avium CIP 104053 after 18 hrs by agar dilution method; settings: CIP 104053, 18 h; summary of the method: as §1
[8] = tested on: Enterococcus casseliflavus; assay: Antibacterial activity against Enterococcus casseliflavus N487 after 18 hrs by agar dilution method; settings: N487, 18 h; summary of the method: as §1
[9] = tested on: Enterococcus casseliflavus; assay: Antibacterial activity against Enterococcus casseliflavus CIP 103018 after 18 hrs by agar dilution method; settings: CIP 103018, 18 h; summary of the method: as §1
[10] = tested on: Enterococcus durans; assay: Antibacterial activity against Enterococcus durans CIP 104999 after 18 hrs by agar dilution method; settings: CIP 104999, 18 h; summary of the method: as §1
[11] = tested on: Enterococcus faecalis; assay: Antibacterial activity against Enterococcus faecalis CIP 103214 after 18 hrs by agar dilution method; settings: CIP 103214, 18 h; summary of the method: as §1
[12] = tested on: Enterococcus faecalis; assay: Antibacterial activity against Enterococcus faecalis CIP 104676 after 18 hrs by agar dilution method; settings: CIP 104676, 18 h; summary of the method: as §1
[13] = tested on: Enterococcus faecalis; assay: Antibacterial activity against Enterococcus faecalis N491 after 18 hrs by agar dilution method; settings: N491, 18 h; summary of the method: as §1
[14] = tested on: Enterococcus faecalis; assay: Antibacterial activity against Enterococcus faecalis N518 after 18 hrs by agar dilution method; settings: N518, 18 h; summary of the method: as §1
[15] = tested on: Enterococcus faecalis; assay: Antibacterial activity against Enterococcus faecalis N520 after 18 hrs by agar dilution method; settings: N520, 18 h; summary of the method: as §1
[16] = tested on: Enterococcus faecium; assay: Antibacterial activity against Enterococcus faecium CIP 103014 after 18 hrs by agar dilution method; settings: CIP 103014, 18 h; summary of the method: as §1
[17] = tested on: Enterococcus faecium; assay: Antibacterial activity against Enterococcus faecium CIP 107387 after 18 hrs by agar dilution method; settings: CIP 107387, 18 h; summary of the method: as §1
[18] = tested on: Enterococcus faecium; assay: Antibacterial activity against Enterococcus faecium N490 after 18 hrs by agar dilution method; settings: N490, 18 h; summary of the method: as §1
[19] = tested on: Enterococcus faecium; assay: Antibacterial activity against Enterococcus faecium N507 after 18 hrs by agar dilution method; settings: N507, 18 h; summary of the method: as §1
[20] = tested on: Enterococcus faecium; assay: Antibacterial activity against Enterococcus faecium N733 after 18 hrs by agar dilution method; settings: N733, 18 h; summary of the method: as §1
[21] = tested on: Enterococcus faecium; assay: Antibacterial activity against Enterococcus faecium N823 after 18 hrs by agar dilution method; settings: N823, 18 h; summary of the method: as §1
[22] = tested on: Enterococcus gallinarum; assay: Antibacterial activity against Enterococcus gallinarum CIP 105985 after 18 hrs by agar dilution method; settings: CIP 105985, 18 h; summary of the method: as §1
[23] = tested on: Enterococcus gallinarum; assay: Antibacterial activity against Enterococcus gallinarum N489 after 18 hrs by agar dilution method; settings: N489, 18 h; summary of the method: as §1
[24] = tested on: Enterococcus gallinarum; assay: Antibacterial activity against Enterococcus gallinarum N492 after 18 hrs by agar dilution method; settings: N492, 18 h; summary of the method: as §1
[25] = tested on: Enterococcus hirae; assay: Antibacterial activity against Enterococcus hirae CIP 5855 after 18 hrs by agar dilution method; settings: CIP 5855, 18 h; summary of the method: as §1
[26] = tested on: Listeria innocua; assay: Antibacterial activity against Listeria innocua E044 after 18 hrs by agar dilution method; settings: E044, 18 h; summary of the method: as §1
[27] = tested on: Listeria monocytogenes; assay: Antibacterial activity against Listeria monocytogenes CIP 103575 after 18 hrs by agar dilution method; settings: CIP 103575, 18 h; summary of the method: as §1
[28] = tested on: Listeria monocytogenes; assay: Antibacterial activity against Listeria monocytogenes N783 after 18 hrs by agar dilution method; settings: N783, 18 h; summary of the method: as §1
[29] = tested on: Listeria monocytogenes; assay: Antibacterial activity against Listeria monocytogenes N836 after 18 hrs by agar dilution method; settings: N836, 18 h; summary of the method: as §1
[30] = tested on: Listeria monocytogenes; assay: Antibacterial activity against Listeria monocytogenes N851 after 18 hrs by agar dilution method; settings: N851, 18 h; summary of the method: as §1
[31] = tested on: Staphylococcus aureus; assay: Antibacterial activity against Staphylococcus aureus ATCC 25923 after 18 hrs by agar dilution method; settings: ATCC 25923, 18 h; summary of the method: as §1
[32] = tested on: Staphylococcus aureus; assay: Antibacterial activity against Staphylococcus aureus ATCC 9144 oxford after 18 hrs by agar dilution method; summary of the method: as §1
[33] = tested on: Staphylococcus aureus; assay: Antibacterial activity against Staphylococcus aureus CIP 483 after 18 hrs by agar dilution method; settings: CIP 483, 18 h; summary of the method: as §1
[34] = tested on: Staphylococcus aureus; assay: Antibacterial activity against Staphylococcus aureus CIP 53154 after 18 hrs by agar dilution method; settings: CIP 53154, 18 h; summary of the method: as §1
[35] = tested on: Staphylococcus aureus; assay: Antibacterial activity against Staphylococcus aureus CIP 53156 after 18 hrs by agar dilution method; settings: CIP 53156, 18 h; summary of the method: as §1
[36] = tested on: Staphylococcus aureus; assay: Antibacterial activity against Staphylococcus aureus CIP 5710 after 18 hrs by agar dilution method; settings: CIP 5710, 18 h; summary of the method: as §1
[37] = tested on: Staphylococcus aureus; assay: Antibacterial activity against Staphylococcus aureus CIP 7625 after 18 hrs by agar dilution method; settings: CIP 7625, 18 h; summary of the method: as §1
[38] = tested on: Staphylococcus aureus; assay: Antibacterial activity against Staphylococcus aureus CRBIP 2121 after 18 hrs by agar dilution method; settings: CRBIP 2121, 18 h; summary of the method: as §1
[39] = tested on: Staphylococcus epidermidis; assay: Antibacterial activity against Staphylococcus epidermidis CIP 53124 after 18 hrs by agar dilution method; settings: CIP 53124, 18 h; summary of the method: as §1
[40] = tested on: Staphylococcus haemolyticus; assay: Antibacterial activity against Staphylococcus haemolyticus CIP 8156 after 18 hrs by agar dilution method; settings: CIP 8156, 18 h; summary of the method: as §1
[41] = tested on: Staphylococcus intermedius; assay: Antibacterial activity against Staphylococcus intermedius N987 after 18 hrs by agar dilution method; settings: N987, 18 h; summary of the method: as §1
[42] = tested on: Staphylococcus lugdunensis; assay: Antibacterial activity against Staphylococcus lugdunensis ATCC 43809 after 18 hrs by agar dilution method; settings: ATCC 43809, 18 h; summary of the method: as §1
[43] = tested on: Staphylococcus saprophyticus; assay: Antibacterial activity against Staphylococcus saprophyticus CIP 76125 after 18 hrs by agar dilution method; settings: CIP 76125, 18 h; summary of the method: as §1
[44] = tested on: Staphylococcus saprophyticus; assay: Antibacterial activity against Staphylococcus saprophyticus E260 after 18 hrs by agar dilution method; settings: E260, 18 h; summary of the method: as §1
[45] = tested on: Mammaliicoccus sciuri; assay: Antibacterial activity against Staphylococcus sciuri N993 after 18 hrs by agar dilution method; settings: N993, 18 h; summary of the method: as §1
[46] = tested on: Streptococcus agalactiae; assay: Antibacterial activity against Streptococcus agalactiae CIP 103227 after 18 hrs by agar dilution method; settings: ATCC 13813, 18 h; summary of the method: as §1

CN[C@H](CC(C)C)C(=O)N[C@H]1C(=O)N[C@@H](CC(N)=O)C(=O)N[C@H]2C(=O)N[C@H]3C(=O)N[C@H](C(=O)N[C@H](C(=O)O)c4cc(O)cc(O)c4-c4cc3ccc4O)[C@H](O)c3ccc(c(Cl)c3)Oc3cc2cc(c3O[C@@H]2O[C@H](CO)[C@@H](O)[C@H](O)[C@H]2O[C@H]2C[C@](C)(N)[C@H](O)[C@H](C)O2)Oc2ccc(cc2Cl)[C@H]1O [VANCOMYCIN]
MIC [1]: 0.3 µM (≈ 0.435 µg/mL)
MIC [2]: 0.3 µM (≈ 0.435 µg/mL)
MIC [3]: 0.3 µM (≈ 0.435 µg/mL)
MIC [4]: 0.6 µM (≈ 0.87 µg/mL)
MIC [5]: 0.1 µM (≈ 0.145 µg/mL)
MIC [6]: 0.3 µM (≈ 0.435 µg/mL)
MIC [7]: 0.3 µM (≈ 0.435 µg/mL)
MIC [8]: 2.7 µM (≈ 3.91 µg/mL)
MIC [9]: 2.7 µM (≈ 3.91 µg/mL)
MIC [10]: 0.3 µM (≈ 0.435 µg/mL)
MIC [11]: 1.3 µM (≈ 1.88 µg/mL)
MIC [12]: 5 µM (≈ 7.25 µg/mL)
MIC [13]: > 86 µM
MIC [14]: 0.6 µM (≈ 0.87 µg/mL)
MIC [15]: 0.6 µM (≈ 0.87 µg/mL)
MIC [16]: 0.3 µM (≈ 0.435 µg/mL)
MIC [17]: > 86 µM
MIC [18]: 22 µM (≈ 31.9 µg/mL)
MIC [19]: 0.6 µM (≈ 0.87 µg/mL)
MIC [20]: > 86 µM
MIC [21]: > 86 µM
MIC [22]: 5 µM (≈ 7.25 µg/mL)
MIC [23]: 5 µM (≈ 7.25 µg/mL)
MIC [24]: 5 µM (≈ 7.25 µg/mL)
MIC [25]: 0.3 µM (≈ 0.435 µg/mL)
MIC [26]: 0.3 µM (≈ 0.435 µg/mL)
MIC [27]: 0.3 µM (≈ 0.435 µg/mL)
MIC [28]: 0.3 µM (≈ 0.435 µg/mL)
MIC [29]: 0.3 µM (≈ 0.435 µg/mL)
MIC [30]: 0.3 µM (≈ 0.435 µg/mL)
MIC [31]: 0.6 µM (≈ 0.87 µg/mL)
MIC [32]: 0.2 µM (≈ 0.29 µg/mL)
MIC [33]: 0.6 µM (≈ 0.87 µg/mL)
MIC [34]: 0.6 µM (≈ 0.87 µg/mL)
MIC [35]: 0.3 µM (≈ 0.435 µg/mL)
MIC [36]: 0.6 µM (≈ 0.87 µg/mL)
MIC [37]: 2.7 µM (≈ 3.91 µg/mL)
MIC [38]: 2.7 µM (≈ 3.91 µg/mL)
MIC [39]: 0.6 µM (≈ 0.87 µg/mL)
MIC [40]: 0.6 µM (≈ 0.87 µg/mL)
MIC [41]: 0.6 µM (≈ 0.87 µg/mL)
MIC [42]: 0.6 µM (≈ 0.87 µg/mL)
MIC [43]: 0.6 µM (≈ 0.87 µg/mL)
MIC [44]: 0.6 µM (≈ 0.87 µg/mL)
MIC [45]: 0.6 µM (≈ 0.87 µg/mL)
MIC [46]: 0.3 µM (≈ 0.435 µg/mL)

Reference: ChEMBL document CHEMBL3585281, “Antibacterial Labdane Diterpenoids from Vitex vestita” (2015)
